# Screens: PubChem BioAssay, several laboratories
# Sampled rows, rich in hits. Any-hit rate of the full collection: about 2.3%.
# CAL PDZ FP-1 – untagged CAL PDZ binding inhibitors, primary screen, biochemical, fluorescence polarization, HTS; Golgi-associated PDZ and coiled-coil motif-containing protein (Homo sapiens), Q9HD26; purified CAL PDZ, TMR-peptide fluorescence polarization, 1 h; inhibition, % at 24.9 µM; 300,000 compounds, 0.92% hits; AID 602252, 2012;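 active means mean inhibition of at least 30% with at least half of replicates also reaching 30%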;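 further: 0% = DMSO neutral control and 100% = excess unlabeled competitor peptide PRC23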
# CAL PDZ FP-2 – CAL PDZ peptide-binding inhibitors, primary screen, biochemical, fluorescence polarization, Cer-tagged CAL PDZ, HTS. purified CAL PDZ, TMR-peptide fluorescence polarization, 1 h. inhibition, % at 20 µM. 330,000 compounds, 0.02% hits. AID 504414, 2011;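 active means highest replicate inhibition of at least 40%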;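 further: plate controls were DMSO neutral control wells for no effect and unlabeled competitor peptide control wells for full effect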
#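 System: purified tagged CAL PDZ domain construct (CerCALP). Schedule: 1 h incubation at room temperature before polarization reading. Medium: 25 mM sodium phosphate pH 7.4, 150 mM NaCl, TCEP, IgG, Thesit. Read-out: percent inhibition from loss of millipolarization. Measured by: FP readout, S and P plane fluorescence. Probe or stimulus: fluorescent TMR peptide probe.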
# SR-BI DiI inh – inhibitors of SR-BI mediated HDL lipid uptake, primary screen, ldlA[mSR-BI] cells, fluorescence, single point. Scavenger receptor class B member 1 (Mus musculus), Q61009. inhibition, % at 12.5 µM. ldlA[mSR-BI] CHO cells, DiI-HDL uptake fluorescence, 3 h. 320,000 compounds, 0.96% hits;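 active means mean replicate inhibition of at least 70% and a set share of replicates each scoring 70 or more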;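 further: 0% = median of neutral control wells and 100% = median of positive control wells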
# Target sequence (Q61009 whole entry, looked up): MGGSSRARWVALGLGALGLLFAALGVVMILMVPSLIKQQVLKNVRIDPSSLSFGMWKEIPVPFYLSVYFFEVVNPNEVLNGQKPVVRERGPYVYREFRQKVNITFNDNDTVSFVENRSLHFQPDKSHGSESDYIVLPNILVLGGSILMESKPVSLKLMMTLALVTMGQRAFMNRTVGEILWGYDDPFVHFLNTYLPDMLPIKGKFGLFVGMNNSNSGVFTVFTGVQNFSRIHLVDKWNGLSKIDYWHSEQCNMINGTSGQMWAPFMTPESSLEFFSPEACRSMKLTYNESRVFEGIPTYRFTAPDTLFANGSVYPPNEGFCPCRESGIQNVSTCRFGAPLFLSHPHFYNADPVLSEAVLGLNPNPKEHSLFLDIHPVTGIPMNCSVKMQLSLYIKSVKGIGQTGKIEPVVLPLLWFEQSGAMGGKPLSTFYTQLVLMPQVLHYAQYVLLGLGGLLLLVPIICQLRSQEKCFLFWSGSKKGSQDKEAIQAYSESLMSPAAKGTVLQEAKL
# ATG4B inhibitor – ATG4B protease inhibitors, primary screen, biochemical, fluorescence, uHTS; AID 504462, 2011; Cysteine protease ATG4B (Homo sapiens), Q9Y4P1; ATG4B cleavage of LC3-PLA2, NBD-HPC fluorescence, 1 h; 340,000 compounds, 0.51% hits; inhibition, % at 8.33 µM; in the data active means inhibition above about 40%
# SR-BI uptake up – activators of SR-BI mediated DiI-HDL uptake, primary screen, ldlA[mSR-BI] CHO cells, DiI fluorescence | 3 h; 100 = double the neutral-control signal | activation, % at 12.5 µM | 320,000 compounds, 0.096% hits;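 active means mean replicate activation of at least 60% and every replicate at or above 60%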;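 further: 0% = median plate neutral-control signal and 100% = twice that signal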
#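 material = CHO ldlA[mSR-BI] cells | medium = Ham's F12 with 0.5% BSA, HEPES 25 mM, pH 7.4 | reagent = fluorescent DiI-HDL, 10 µg/mL final | compound dosing = single-point compound dose | incubation = 3 h, 37 °C | measured by = bottom-read fluorescence, 550/595 nm | measure = HDL uptake via cellular fluorescence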
# The depositor's hits bear a star; ? = inconclusive; . = no result shown.
SMILES,CAL PDZ FP-1,CAL PDZ FP-2,SR-BI DiI inh,ATG4B inhibitor,SR-BI uptake up
CO/N=C/NC(=O)NOCc1ncc(C(F)(F)F)cc1Cl,-1,-1,26,2,-26
CCNC(=O)/C(C#N)=C/c1c(N2CCN(C)CC2)nc2c(C)cccn2c1=O,43*,-1,-11,-6,11
CC1CCCCC12NC(=O)N(CC(=O)OCC(=O)NC(=O)c1ccccc1)C2=O (stereo not given),-8,-3,20,-2,-20
COc1cccc(NC(=O)CN(C)CC(=O)Nc2cccc(C(F)(F)F)c2)c1,-18,-1,-8,-10,8
Cc1cccc2c3c([nH]c12)CCNC3,.,0,-3,9,3
C=CCNC(=O)/C(=C/c1ccco1)NC(=O)c1ccc(Br)o1,1,0,4,-8,-4
CN(C)CCOC(=O)c1sc2ccccc2c1Cl,84*,0,-7,3,7
Cc1ccc(/C=C2/Sc3ccccc3N(CC(=O)NCC3CCCO3)C2=O)cc1 (stereo not given),184*,-1,?,-5,-71
COCCCNc1nc(-c2ccc(Cl)cc2)nc2ccccc12,-6,-1,86*,15,-86
CCn1ncc(C(=O)Nc2ccc([N+](=O)[O-])cc2OC)c1C,13,-1,12,-4,-12
COc1cccc(C(C(=O)NC2CCCC2)N(C(=O)c2ccco2)c2ccc(C(C)=O)cc2)c1OC (stereo not given),-1,-5,-234,0,234*
COc1ccc(C(=O)O)cc1S(N)(=O)=O,32*,-2,-5,-1,5
COc1ccc2c(c1)CCc1sc(NC(=O)c3ccc(C)cc3)nc1-2,-1,-1,15,11,-15
COc1cccc(/C=N/NC(=O)c2cc3c(OC)ccc(OC)c3[nH]2)c1O,2,1,144*,-16,-144
COc1ccc(-c2nn(Cc3ccccc3)cc2C(=O)N2CCN(c3ncccn3)CC2)cc1,-6,-1,-7,-13,7
COc1ccc2c(=O)cc(-c3ccccc3F)oc2c1,.,-1,.,-17,.
Cc1cccc(/C=C/c2nc3ccccc3c(=O)[nH]2)c1,.,0,29,-6,-29
CNC(=S)NNC(=O)c1oc2nc(-c3ccccc3)cc(C)c2c1N,-3,1,-11,2,11
COc1ccc(CCNC(=O)CCCn2c(=O)c3cccn3c3cccnc32)c(OC)c1OC,2,-2,44,-7,-44
COc1ccc(CC(=O)Nc2cccc(S(=O)(=O)N3CCCC3)c2)cc1OC,0,-1,10,-10,-10
COCCCN1C(=O)N(c2ccc(F)cc2)C(=O)C1CC(=O)Nc1ccc(OC)cc1 (stereo not given),-6,0,76*,-1,-76
COc1ccc(OC)c(-n2c(-c3ccccc3)n[nH]c2=S)c1,37*,1,-13,-7,13
COc1cc(OC)cc(-c2c(-c3cccs3)c3cc(-c4ccc5cc[nH]c5c4)ccc3n2C)c1,-1,1,109*,13,-109
O=C(Nc1ccc(Nc2ccccc2)cc1)c1cc([N+](=O)[O-])ccc1Cl,46*,9,17,-1,-17
CC(C)c1ccc(NC2CCCN(C(=O)c3ccc4nccnc4c3)C2)cc1 (stereo not given),-5,-2,1,32,-1
SMILES,CAL PDZ FP-1,CAL PDZ FP-2,SR-BI DiI inh,ATG4B inhibitor,SR-BI uptake up
CC(=O)c1ccc(N2CCN(C(=O)/C=C/c3ccc(S(=O)(=O)N4CCOCC4)cc3)CC2)cc1,2,-3,38,-7,-38
COc1cc(CCN2C(=O)c3cccc4cccc(c34)C2=O)c(S(=O)(=O)N2CCC(C)CC2)cc1OC,-3,-1,25,-22,-25
Cc1ccc2sc(NC(=O)c3ccc(N4C(=O)CCC4=O)cc3)nc2c1C,.,0,61,-7,-61
Cc1noc(C)c1CSc1nc2sc(C)c(C)c2c(=O)n1-c1ccccc1,6,0,50,9,-50
COC(=O)[C@H](C(C)C)N(Cc1ccccc1)S(=O)(=O)CCN1CCCC1,-9,1,10,-4,-10
Cc1c(NC(=O)/C(C#N)=C/c2ccc(-c3ccc(Cl)c(Cl)c3)o2)c(=O)n(-c2ccccc2)n1C,-3,1,74*,3,-74
COC(=O)C1CCN(C(=O)C2CCC(=O)N(CCCc3ccccc3)C2)CC1 (stereo not given),69*,-1,-9,-1,9
O=C(C[C@@H]1C/C=C\CC[C@@H](Cc2ccc(F)cc2)C(=O)OC[C@@H]2CCCN2C1=O)N[C@H](CO)Cc1ccccc1,8,2,-2,-11,2
Cc1cc(C)c2oc(=O)cc(CN3CCOCC3)c2c1,-3,0,-10,-9,10
COc1ccc(CCN2CC(C(=O)NCc3nc4ccccc4n3C)CCC2=O)cc1 (stereo not given),.,0,-16,9,16
NS(=O)(=O)c1ccc2nc(NC(=O)c3ccc4ncsc4c3)sc2c1,4,-2,14,-11,-14
COc1ccccc1NS(=O)(=O)c1cc(NC(=O)Cc2n[nH]c(=O)c3ccccc23)ccc1Cl,-8,-3,11,-9,-11
COc1ccc(-c2oc3ccc(-c4ccc5c(c4)OCO5)cc3c2C#CC2(O)CCCCC2)cc1,0,1,84*,0,-84
O=C(Cc1ccc([N+](=O)[O-])cc1)NCc1ccccn1,76*,-1,13,-3,-13
C[C@]12CCC(O)CC1=CCC1C2CC[C@]2(C)/C(=N\NC(N)=S)CCC12 (stereo not given in full),-3,-1,90*,4,-90
O=C(C1CCN(c2ncnc3c2nc2n3CCCCC2)CC1)N1CCCCC1,-3,-1,3,0,-3
O=C(Nc1ccccc1C(=O)Nc1ccncc1)c1ccccc1,43*,-2,5,-6,-5
O=C(NC(=S)Nc1nc2c(s1)CCCC2)c1ccc(C(=O)c2ccccc2)cc1,-2,0,76*,3,-76
Cc1ccc(C(C)C)c(OCc2ccc(C(=O)N/N=C/c3ccc(O)cc3O)cc2)c1,-2,-1,129*,-16,-129
